Laboratory results published in ChEMBL document CHEMBL1156649, “Benzoic acid derivatives from Piper species and their antiparasitic activity” (J Nat Prod, 2008).
Values after ≈ are worked out from the molar mass of the structure shown.

Key:
Assay type in all cases: functional, organism-based
Leishmania braziliensis = experiment: Antileishmanial activity against Leishmania braziliensis 2903 promastigotes
Procedure, shortened: (§1)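 Promastigotes grown at 28 °C in stationary culture, seeded at 1 × 10^4 per 100 µL well in RPMI 1640-based Leishmania medium. DMSO-dissolved samples added to give 100 µg/mL final and serial dilutions. IC50 = concentration causing 50% reduction in parasite viability. Pentamidine (10 µg/mL) positive control.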

Trypanosoma cruzi = experiment: Antitrypanosomal activity against Trypanosoma cruzi Tulahuen
Plasmodium falciparum = experiment: Antiplasmodial activity against chloroquine-sensitive Plasmodium falciparum F32-Tanzania
Procedure, shortened: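 Culture per Trager and Jensen on glucose-enriched RPMI 1640 with 10% human serum at 37 °C. After 24 h, medium replaced with fresh medium containing compound at 0.1, 1 and 10 µg/mL, then incubated 48 h more. Blood smears on day 3; parasitemia compared with control. IC50 read graphically from concentration versus % inhibition. Chloroquine (0.1 µg/mL) positive control. Triplicate.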

Leishmania amazonensis = experiment: Antileishmanial activity against Leishmania amazonensis PH8 promastigotes; procedure, shortened: as §1
Leishmania donovani = experiment: Antileishmanial activity against Leishmania donovani PP75 promastigotes; procedure, shortened: as §1

SMILES | IC50 (Leishmania braziliensis) [µg/mL] | IC50 (Trypanosoma cruzi) [µg/mL] | IC50 (Plasmodium falciparum) [µg/mL] | IC50 (Leishmania amazonensis) [µg/mL] | IC50 (Leishmania donovani) [µg/mL]
C=C(C)C(O)Cc1cc(C(=O)O)cc(CC=C(C)C)c1O (racemic) | 67.6 (≈ 233 µM) | > 20 | > 10 | 67.6 (≈ 233 µM) | 67.3 (≈ 232 µM)
COC(=O)c1ccc(O)c(CC=C(C)C)c1 | 74.4 (≈ 338 µM) | > 20 | 2.8 (≈ 12.7 µM) | 74.4 (≈ 338 µM) | 62.5 (≈ 284 µM)
COc1c(/C=C/C(C)(C)O)cc(C(=O)O)cc1CC=C(C)C | 78.8 (≈ 259 µM) | > 20 | > 10 | > 100 | > 100
CC(C)=CCc1cc(C(=O)O)cc(CC=C(C)C)c1O | 34.1 (≈ 124 µM) | > 20 | > 10 | 45.3 (≈ 165 µM) | 40 (≈ 146 µM)

Now from value to molecule:

IC50 (Leishmania braziliensis) [µg/mL] | IC50 (Trypanosoma cruzi) [µg/mL] | IC50 (Plasmodium falciparum) [µg/mL] | IC50 (Leishmania amazonensis) [µg/mL] | IC50 (Leishmania donovani) [µg/mL] | SMILES
74.4 (≈ 315 µM) | 15.6 (≈ 66 µM) | 10 (≈ 42.3 µM) | 78.2 (≈ 331 µM) | 86.9 (≈ 368 µM) | C=C(C)C(O)Cc1cc(C(=O)OC)ccc1O (stereo not given)
81.9 (≈ 325 µM) | 16.4 (≈ 65 µM) | > 10 | 89.5 (≈ 355 µM) | 81.9 (≈ 325 µM) | C=C(C)C(O)Cc1cc(C(=O)OC)cc(O)c1O (racemic)
13.8 (≈ 58.4 µM) | 18.5 (≈ 78.3 µM) | 4.1 (≈ 17.4 µM) | 18.2 (≈ 77 µM) | 18.5 (≈ 78.3 µM) | COC(=O)c1cc(O)c(O)c(CC=C(C)C)c1
